In ChEMBL document CHEMBL5620421, “2,6-Disubstituted 7-(naphthalen-2-ylmethyl)-7H-purines as a new class of potent antitubercular agents inhibiting DprE1” (Eur J Med Chem, 2023):
Values after ≈ are worked out from the molar mass of the structure shown.

Tests used:
Format in all cases: functional
[1] = system: Mycobacterium kansasii; assay: Antitubercular activity against Mycobacterium kansasii CNCTC My 235/80 assessed as inhibition of bacterial growth measured after 7 days of incubation by Sulas semisynthetic medium based assay; details: CNCTC My 235/80, 168 h, time 7 day
Summary of the method: (§1)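 Micromethod in Sula's semisynthetic medium. MIC is the lowest concentration inhibiting >99% of the mycobacterial population. Isoniazid was the standard.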

[2] = system: Mycobacterium tuberculosis; assay: Antitubercular activity against Mycobacterium tuberculosis CNCTC My 331/88 (H37Rv) assessed as inhibition of bacterial growth measured after 14 days of incubation by Sulas semisynthetic medium based assay; details: 336 h, time 14 day
Summary of the method: (§2)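 Micromethod MIC in Sula's semisynthetic medium. MIC is the lowest concentration inhibiting >99% of the mycobacterial population. Isoniazid was the standard drug.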

[3] = system: Mycobacterium kansasii; assay: Antitubercular activity against Mycobacterium kansasii CNCTC My 235/80 assessed as inhibition of bacterial growth measured after 21 days of incubation by Sulas semisynthetic medium based assay; details: CNCTC My 235/80, 504 h, time 21 day; summary of the method: as §1
[4] = system: Mycobacterium kansasii; assay: Antitubercular activity against Mycobacterium kansasii CNCTC My 235/80 assessed as inhibition of bacterial growth measured after 14 days of incubation by Sulas semisynthetic medium based assay; details: CNCTC My 235/80, 336 h, time 14 day; summary of the method: as §1
[5] = system: Mycobacterium tuberculosis; assay: Antitubercular activity against Mycobacterium tuberculosis CNCTC My 331/88 (H37Rv) assessed as inhibition of bacterial growth measured after 21 days of incubation by Sulas semisynthetic medium based assay; details: 504 h, time 21 day; summary of the method: as §2
[6] = system: Mycobacterium avium; assay: Antitubercular activity against Mycobacterium avium CNCTC My 330/88 assessed as inhibition of bacterial growth measured after 21 days of incubation by Sulas semisynthetic medium based assay; details: CNCTC My 330/88, 504 h, time 21 day
Summary of the method: (§3)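 M. avium was tested by the micromethod in Sula's semisynthetic medium. Compounds in DMSO at 1000 to 0.5 μmol/L. Incubation at 37 °C, read at 14 and 21 days. MIC is the lowest concentration giving >99% growth inhibition.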

[7] = system: Mycobacterium avium; assay: Antitubercular activity against Mycobacterium avium CNCTC My 330/88 assessed as inhibition of bacterial growth measured after 14 days of incubation by Sulas semisynthetic medium based assay; details: CNCTC My 330/88, 336 h, time 14 day; summary of the method: as §3

| Structure (SMILES) | MIC99 [1] [µM] | MIC99 [2] [µM] | MIC99 [3] [µM] | MIC99 [4] [µM] | MIC99 [5] [µM] | MIC99 [6] [µM] | MIC99 [7] [µM] |
| --- | --- | --- | --- | --- | --- | --- | --- |
| O=c1[nH]c(N2CCOCC2)nc2ccn(Cc3ccc4ccccc4c3)c12 | > 500 | > 500 | > 500 | > 500 | > 500 | > 500 | > 500 |
| O=c1[nH]c(NC2CCC2)nc2ncn(Cc3ccc4ccccc4c3)c12 | > 500 | > 500 | > 500 | > 500 | > 500 | > 500 | > 500 |
| O=c1[nH]c(N2CCCC2)nc2ncn(Cc3ccc4ccccc4c3)c12 | > 500 | 8 (≈ 2.76 µg/mL) | > 500 | > 500 | 16 (≈ 5.53 µg/mL) | > 500 | > 500 |
| O=c1[nH]c(N2CCOCC2)nc2ncn(Cc3cccc4ccccc34)c12 | > 500 | > 500 | > 500 | > 500 | > 500 | > 500 | > 500 |
| CN(C)c1nc2ncn(Cc3ccc4ccccc4c3)c2c(=O)[nH]1 | > 500 | > 500 | > 500 | > 500 | > 500 | > 500 | > 500 |
| O=c1[nH]c(NC2CC2)nc2ncn(Cc3ccc4ccccc4c3)c12 | > 500 | > 500 | > 500 | > 500 | > 500 | > 500 | > 500 |
| O=c1[nH]c(N2CCOCC2)nc2c1ncn2Cc1ccccc1 | > 500 | > 500 | > 500 | > 500 | > 500 | > 500 | > 500 |
| O=c1[nH]c(NCCO)nc2ncn(Cc3ccc4ccccc4c3)c12 | > 500 | > 500 | > 500 | > 500 | > 500 | > 500 | > 500 |
| O=c1[nH]c(N2CC3(COC3)C2)nc2ncn(Cc3ccc4ccccc4c3)c12 | > 500 | > 500 | > 500 | > 500 | > 500 | > 500 | > 500 |
| CC(C)c1ccc(Cn2cnc3c(=O)[nH]c(N4CCOCC4)nc32)cc1 | > 250 | 125 (≈ 44.2 µg/mL) | > 250 | > 250 | > 250 | > 250 | > 250 |
| O=c1[nH]c(N2CCOCC2)nc2ncn(Cc3ccc(Cl)cc3)c12 | 125 (≈ 43.2 µg/mL) | > 500 | > 500 | 250 (≈ 86.4 µg/mL) | > 500 | > 500 | > 500 |
| S=c1[nH]c(=S)c2c(ncn2Cc2ccc3ccccc3c2)[nH]1 | > 500 | > 500 | > 500 | > 500 | > 500 | > 500 | > 500 |
| c1ccc2cc(Cn3cnc4nc(N5CCOCC5)nc(N5CCOCC5)c43)ccc2c1 | 125 (≈ 53.8 µg/mL) | 125 (≈ 53.8 µg/mL) | 250 (≈ 108 µg/mL) | 125 (≈ 53.8 µg/mL) | 125 (≈ 53.8 µg/mL) | 500 (≈ 215 µg/mL) | 250 (≈ 108 µg/mL) |
| c1ccc2cc(Cn3cnc4nc(N5CCOCC5)nc(NCc5ccncc5)c43)ccc2c1 | 64 (≈ 28.9 µg/mL) | 8 (≈ 3.61 µg/mL) | 64 (≈ 28.9 µg/mL) | 64 (≈ 28.9 µg/mL) | 8 (≈ 3.61 µg/mL) | 500 (≈ 226 µg/mL) | 250 (≈ 113 µg/mL) |
| COc1cccc(Cn2cnc3c(=O)[nH]c(N4CCOCC4)nc32)c1 | > 500 | > 500 | > 500 | > 500 | > 500 | > 500 | > 500 |
| COCCN(C)c1nc2ncn(Cc3ccc4ccccc4c3)c2c(=O)[nH]1 | > 500 | > 500 | > 500 | > 500 | > 500 | > 500 | > 500 |

| Structure (SMILES) | MIC99 [1] [µM] | MIC99 [2] [µM] | MIC99 [3] [µM] | MIC99 [4] [µM] | MIC99 [5] [µM] | MIC99 [6] [µM] | MIC99 [7] [µM] |
| --- | --- | --- | --- | --- | --- | --- | --- |
| Oc1nc(N2CCOCC2)nc2ncn(Cc3ccccc3)c12 | > 500 | > 500 | > 500 | > 500 | > 500 | > 500 | > 500 |
| O=c1[nH]c(N2CCOCC2)nc2ncn(-c3cccc4c3sc3ccccc34)c12 | > 250 | > 250 | > 250 | > 250 | > 250 | > 250 | > 250 |
| O=c1[nH]c(N2CCOCC2)nc2c1ncn2Cc1ccc(Cl)cc1 | > 500 | > 500 | > 500 | > 500 | > 500 | > 500 | > 500 |
| COc1ccc(Cn2cnc3c(=O)[nH]c(N4CCOCC4)nc32)cc1 | > 500 | > 500 | > 500 | > 500 | > 500 | > 500 | > 500 |
| Clc1ncnc2ncn(Cc3ccc4ccccc4c3)c12 | 1000 (≈ 295 µg/mL) | 125 (≈ 36.8 µg/mL) | > 1000 | > 1000 | 125 (≈ 36.8 µg/mL) | > 1000 | > 1000 |
| COc1cccc(Cn2cnc3nc(N4CCOCC4)[nH]c(=O)c32)c1 | > 500 | 500 (≈ 171 µg/mL) | > 500 | > 500 | > 500 | > 500 | – |
| O=c1[nH]c(N2CCOCC2)nc2c1ncn2Cc1ccc2ccccc2c1 | > 250 | > 250 | > 250 | > 250 | > 250 | > 250 | > 250 |
| COc1ccc(Cn2cnc3nc(N4CCOCC4)[nH]c(=O)c32)cc1 | – | 32 (≈ 10.9 µg/mL) | > 500 | > 500 | 64 (≈ 21.8 µg/mL) | > 500 | > 500 |
| O=c1[nH]cnc2ncn(Cc3ccc4ccccc4c3)c12 | 125 (≈ 34.5 µg/mL) | > 500 | > 500 | > 500 | > 500 | > 500 | > 500 |
| O=c1[nH]c(N2CCOCC2)nc2c1ncn2Cc1ccc(Cl)c(Cl)c1 | > 250 | > 250 | > 250 | > 250 | > 250 | > 250 | > 250 |
| CN1CCN(c2nc3ncn(Cc4ccc5ccccc5c4)c3c(=O)[nH]2)CC1 | 250 (≈ 93.6 µg/mL) | 250 (≈ 93.6 µg/mL) | 500 (≈ 187 µg/mL) | 500 (≈ 187 µg/mL) | 500 (≈ 187 µg/mL) | > 500 | > 500 |
| S=c1[nH]cnc2ncn(Cc3ccc4ccccc4c3)c12 | > 500 | > 500 | > 500 | > 500 | > 500 | > 500 | > 500 |
| O=c1[nH]c(N2CCOCC2)nc2ncn(-c3ccsc3)c12 | > 500 | > 500 | – | > 500 | > 500 | > 500 | > 500 |
| Cn1c(N2CCOCC2)nc2ncn(Cc3ccc4ccccc4c3)c2c1=O | – | 32 (≈ 12 µg/mL) | > 500 | > 500 | 64 (≈ 24 µg/mL) | > 500 | > 500 |
| CN(C)CCNc1nc(N2CCOCC2)nc2ncn(Cc3ccc4ccccc4c3)c12 | 64 (≈ 27.6 µg/mL) | 32 (≈ 13.8 µg/mL) | 125 (≈ 53.9 µg/mL) | 125 (≈ 53.9 µg/mL) | 64 (≈ 27.6 µg/mL) | 500 (≈ 216 µg/mL) | 500 (≈ 216 µg/mL) |
| COCCNc1nc2ncn(Cc3ccc4ccccc4c3)c2c(=O)[nH]1 | > 500 | > 500 | > 500 | > 500 | > 500 | > 500 | > 500 |
